How the values were obtained:
Type in all cases: functional
[1] = Antioxidant activity assessed as superoxide anioin radical scavenging activity after 5 mins by spectrophotometric analysis
Outline: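 Pyrogallol autoxidation at room temperature: 0.05 M Tris-HCl buffer, sample in DMF at various concentrations and 30 mM 1,2,3-trihydroxybenzene reacted 5 min. Stopped with 8.0 M HCl; absorbance at 320 nm against blank. Percent scavenging vs no-sample absorbance, triplicate; IC50 as concentration scavenging 50%.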

[2] = Antioxidant activity assessed as ABTS radical scavenging activity after 3 mins by spectrophotometric analysis
Outline: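 ABTS radical cation generated from 2 mM ABTS stock in PBS pH 7.4 reacted with 70 mM K2S2O8 in the dark at room temperature for 15-16 h, then diluted with PBS to A734 0.700 ± 0.030. Sample solutions at various concentrations mixed with ABTS radical (0.1:1.9 ml). Absorbance read at ambient temperature after 3 min. Percent scavenging vs control without sample; triplicate; IC50 = concentration scavenging 50%.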

[3] = test system: Radical scavenging activity; test: Antioxidant activity assessed as DPPH free radical scavenging activity after 30 mins by spectrophotometric analysis
Outline: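 Sample dissolved in DMF at several concentrations, added to 0.004% (w/v) DPPH in ethanol, incubated at 37 °C. Absorbance at 517 nm after 30 min. Percent scavenging computed against a control lacking scavenger; triplicate means; IC50 taken as concentration giving 50% radical scavenging.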

[4] = Antioxidant activity assessed as hydroxyl radical scavenging activity after 1 hr by spectrophotometric analysis
Outline: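 Salicylate method: 20 mM sodium salicylate, 1.5 mM FeSO4, sample at various concentrations, then 6 mM H2O2 (stock levels), mixed and held in a 37 °C water bath 1 h. Absorbance at 510 nm against blank; percent scavenging vs no-sample absorbance; triplicate; ascorbic acid positive control; IC50 as 50% scavenging concentration.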

| SMILES | IC50 [1] | IC50 ([2]; read-out: IC50) | IC50 ([3]; read-out: IC50) | IC50 ([4]; read-out: IC50) | IC50 [3] | IC50 [4] | IC50 [2] |
| --- | --- | --- | --- | --- | --- | --- | --- |
| O=c1cc(/C=N\O)c2ccc(OCc3ccccc3)cc2o1 | > 2000 µM | 22.8 µM | 2410 µM | > 2000 µM |  |  |  |
| O=c1cc(/C=N\O)c2c(OCc3ccccc3)cc(OCc3ccccc3)cc2o1 | > 2000 µM | 38.6 µM |  |  | Not Active | Not Active |  |
| O=c1cc(/C=N\Nc2ccccc2)c2c(OCc3ccccc3)cc(OCc3ccccc3)cc2o1 | 303 µM | 40.1 µM | 76.4 µM | 401 µM |  |  |  |
| O=c1cc(/C=N\Nc2ccccc2)c2ccc(OCc3ccccc3)cc2o1 | 416 µM | 13.2 µM | 57.7 µM | 455 µM |  |  |  |
| O=c1cc(/C=N\Nc2ccc([N+](=O)[O-])cc2)c2c(OCc3ccccc3)cc(OCc3ccccc3)cc2o1 | 419 µM | 15.5 µM | 1610 µM | 97.9 µM |  |  |  |
| O=c1cc(/C=N\c2ccc(O)cc2)c2ccc(OCc3ccccc3)cc2o1 | 525 µM | 64.5 µM | 36.6 µM | 233 µM |  |  |  |
| O=c1cc(/C=N\c2ccccc2O)c2ccc(OCc3ccccc3)cc2o1 | 469 µM | 1.29 µM | 33.3 µM |  |  | Not Active |  |
| O=c1cc(/C=N\Nc2ccc([N+](=O)[O-])cc2)c2ccc(OCc3ccccc3)cc2o1 | > 2000 µM | 9.51 µM | 1350 µM | > 2000 µM |  |  |  |

Compounds with a lower IC50 [1], results first:

| IC50 [1] | IC50 ([2]; read-out: IC50) | IC50 ([3]; read-out: IC50) | IC50 ([4]; read-out: IC50) | IC50 [3] | IC50 [4] | IC50 [2] | SMILES |
| --- | --- | --- | --- | --- | --- | --- | --- |
| 33.1 µM | 7.76 µM | 16.2 µM | 348 µM |  |  |  | O=c1cc(/C=N\c2ccccc2O)c2c(OCc3ccccc3)cc(OCc3ccccc3)cc2o1 |
| 181 µM | 6.49 µM | 10.5 µM | 1970 µM |  |  |  | O=c1cc(/C=N\Nc2ccc([N+](=O)[O-])cc2[N+](=O)[O-])c2ccc(OCc3ccccc3)cc2o1 |
| 217 µM | 9.25 µM | 857 µM | 34.6 µM |  |  |  | Nc1ccccc1/N=C\c1cc(=O)oc2cc(OCc3ccccc3)ccc12 |
| 36.5 µM | 363 µM |  | > 2000 µM | Not Active |  |  | N/N=C\c1cc(=O)oc2cc(OCc3ccccc3)cc(OCc3ccccc3)c12 |
| 146 µM |  |  |  | Not Active | Not Active | Not Active | O=c1cc(-c2nc3ccccc3[nH]2)c2ccc(OCc3ccccc3)cc2o1 |
| 258 µM | 7.53 µM | 315 µM | 624 µM |  |  |  | Nc1ccccc1/N=C\c1cc(=O)oc2cc(OCc3ccccc3)cc(OCc3ccccc3)c12 |
| 249 µM | 3.57 µM | 6.91 µM | 107 µM |  |  |  | O=c1cc(/C=N\c2ccc(O)cc2)c2c(OCc3ccccc3)cc(OCc3ccccc3)cc2o1 |
| 131 µM | 9.74 µM | 1290 µM |  |  | Not Active |  | N/N=C\c1cc(=O)oc2cc(OCc3ccccc3)ccc12 |
| 254 µM | 37 µM | 65.8 µM | > 2000 µM |  |  |  | Cc1cc(C(C)(C)C)c(O)c(C(C)(C)C)c1 [BUTYLATED HYDROXYTOLUENE] |
| 292 µM |  |  | 734 µM | Not Active |  | Not Active | O=c1cc(/C=N\Nc2ccc([N+](=O)[O-])cc2[N+](=O)[O-])c2c(OCc3ccccc3)cc(OCc3ccccc3)cc2o1 |
| 15.6 µM | 12.8 µM | 43.8 µM | 73.8 µM |  |  |  | O=C1O[C@H]([C@@H](O)CO)C(O)=C1O [ASCORBIC ACID] |

From ChEMBL document CHEMBL1909610, “Synthesis and antioxidant activities of novel 4-Schiff base-7-benzyloxy-coumarin derivatives” (Bioorg Med Chem Lett, 2011)
